In ChEMBL document CHEMBL4513216, “Probing the Open Global Health Chemical Diversity Library for Multistage-Active Starting Points for Next-Generation Antimalarials” (ACS Infect Dis, 2020):

assay: Toxicity liver stage against HepG2, at 10uM; assay type: cell-based; design: test concentration 10 uM, cell line HepG2-A16-CD81EGFP; conditions: human, HepG2-A16-CD81EGFP cells; read-out: INHIBITION
Outline: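 Uninfected HepG2-A16-CD81EGFP cells, 3 × 10^3 per well, 1536-well, plated on prespotted compound at 10 μM final, parasite-free screening media added to match infected plates; puromycin 10 μM positive, DMSO 0.5% negative; run in parallel with 48 h PbLuc assay at 37 °C, 5% CO2; viability by CellTiter-Glo luminescence, normalized to controls.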

SMILES	cytotoxicity at 10 µM [%]
CC1(C)Cc2ccccc2-c2nc(NCCCO)[nH]c(=O)c21	3.57
COCCCN(Cc1ccccn1)S(=O)(=O)Cc1ccccc1	14.4
Cc1cn2nc(N3CCCC3C(=O)N3CCN(C)CC3)sc2n1 (centres undefined)	-12.6
CC(=O)N1CC[C@H]2NC(=O)N(Cc3ccccc3)C(=O)[C@H]21	4.47
Cc1nn(-c2cc(Cl)cc(Cl)c2)c(C)c1CCC(=O)O	3.8
Cn1nc(-c2cccc(Cl)c2)c(Br)c1C(=O)O	-56.5
CSc1ccccc1C(=O)NCCC(O)c1ccco1 (centres undefined)	-9.95
CCc1cnc(N2CC[C@@H]3CN(C(C)=O)CCO[C@@H]3C2)nc1	9.1
O=C(c1ccoc1)N1CC[C@@H]2[C@@H](CC1)OCCN2c1cccnc1	11.1
CCOCc1nn(CC2CC2)c2c1CN(C(=O)c1ccno1)CC2	1.99
COc1cc(N2CC[C@@H]3O[C@@H](c4ccnc(C)n4)C[C@H]3C2)ncn1	23.1
Fc1cccc(N2CCc3ncnc(C4CC4)c3CC2)c1	11.9
COCCn1cc(-c2cc(C(=O)N3CCCC3)c3ccccn23)nc1C	8.61
COc1cc(N2CC[C@H]3OCC[C@@]3(COc3nccc(C)n3)C2)ncn1	11.8
Cc1cc2nc(SCC(=O)N3CCOCC3)n(CCC(C)C)c(=O)c2[nH]1	10.8
CCc1cccc(-n2nnc(C(=O)O)c2-c2ccncc2)c1	7.77
c1cc(-c2nnc3sc(CCN4CCCC4)nn23)ccn1	-4.31
Cn1nc(C(=O)N2CCOCC2)cc1C(=O)Nc1cc(Cl)cc(Cl)c1	27.9
CCc1noc(C2CCCCN2C(=O)c2ccc(C)o2)n1 (centres undefined)	14
Cc1nn(Cc2ccc(C(=O)NCCCN3CCCC3=O)o2)c(C)c1Br	9.35
CC(C)N1CCC(c2cnc(-c3cncnc3)cn2)CC1	2.55
Cc1cccc(CN2CCCC2c2cncc(Nc3nncs3)n2)c1 (centres undefined)	-3.47

SMILES	cytotoxicity at 10 µM [%]
Cc1nc(C)c(C(=O)N2CCCC2(C)C(=O)NC2CCCC2)o1 (centres undefined)	0.61
CC(=O)N1CCN(CCCOc2ccccc2F)CC(C(N)=O)C1 (centres undefined)	-28.7
CNC(=O)c1cn[nH]c1C1(C)CCCN(Cc2nccn2C(C)C)C1 (centres undefined)	-2.73
COc1ccc(C2Nc3cc(Cl)ccc3C3=NCCN32)cc1CO (centres undefined)	-19.3
CC[C@@H]1C[C@H](C(F)(F)F)n2nc(C3CCN(S(=O)(=O)CC)CC3)cc2N1	-28.2
O=C1CO[C@H]2CN(Cc3ccccc3Br)C[C@@H]2N1	2.13
CN(CC1(O)CCN(c2ccccn2)C1)C(=O)Cc1ccsc1 (centres undefined)	-11.7
CCn1ncc(CN2C[C@@H]3CCCN3C[C@@H]2CCSC)c1C	-27.3
O=C1NC2(Cc3ccccc31)CN(CC1CCCC1)C2	7.58
CCCn1nnnc1CN(CC)CC1COc2ccccc2O1 (centres undefined)	13.3
CN1CCN(S(=O)(=O)c2ccc(Sc3nccn3C)nc2)CC1	10.2
CS(=O)(=O)CCn1ccc(NC(=O)c2c(F)cccc2F)n1	18.2
O=C(O)c1ccn(-c2ccc(NC(=O)c3ccccc3Cl)cc2)n1	-140
COc1cccc(C(=O)NS(=O)(=O)c2cc(Cl)sc2Cl)c1OC(F)F	-0.268
CC(=O)Nc1ccc(CNCC(O)c2ccc(Cl)cc2)cc1 (centres undefined)	-8.74
CCN(CC)S(=O)(=O)c1ccc(CNC(=O)N2CCC(C#N)CC2)cc1	20
Cc1ccc(F)c(S(=O)(=O)NCc2cccc(CS(C)(=O)=O)c2)c1	-7.61
Cc1cc(C)c(CNC(=O)NCCNc2ccccn2)c(=O)[nH]1	-37
Cc1nc(CNC(C)c2ccc(S(=O)(=O)N(C)C)cc2)no1 (centres undefined)	-4.32
O=C(O)c1cc(S(=O)(=O)Nc2cccc3c2OCCO3)ccc1F	12.3
N#Cc1cccnc1N1CCCN(C(=O)CCc2cccs2)CC1	-15.8
COc1cc(CN(C)C(=O)NCc2cccc3c2OCO3)ccc1SC	-6.08

SMILES	cytotoxicity at 10 µM [%]
Cc1c(C(=O)NCC(C)C)nnn1-c1cccc2c1CCN(CCO)C2	8.09
Cc1cnn(CC2CCCN2C(=O)CCc2ccco2)c1 (centres undefined)	-4.7
Cc1cc(C)n(CC2CN(Cc3ccc(C(N)=O)cc3)CCO2)n1 (centres undefined)	-15.1
O=C(c1cccnc1O)N1CCC(COc2ccccc2)CC1	9.53
CSC1(CNc2ncc(Br)cn2)CCOCC1	-8.93
CCc1noc(CC)c1CC(=O)N1CCN(C(C#N)C(C)C)CC1 (centres undefined)	-9.66
CC(C)OCc1cccc(NC(=O)N(C)Cc2ncnn2C)c1	4
CCCNC(=O)C1CCN(CC2(O)CCC(C)CC2)CC1 (centres undefined)	4.55
COc1ccsc1C(=O)Nc1cc(Br)c(=O)n(C)c1	-11
CS(=O)(=O)Cc1noc(CN2CCN(c3ccccc3Cl)CC2)n1	5.09
CCC(C)NS(=O)(=O)c1ccc(C(=O)N(C)C2(C#N)CCC2)cc1 (centres undefined)	16.1
OC(COCc1ccccc1F)CN1CCC(Cn2cccn2)CC1 (centres undefined)	-10.2
CCOC1CCN(CCc2nc(-c3cccc(Cl)c3)no2)CC1	-0.139
OC1(CNC2CCN(Cc3ccncc3)CC2)CCc2ccccc21 (centres undefined)	-1.41
c1nc(N2CCCCC2Cn2cncn2)c2ccsc2n1 (centres undefined)	-2.49
COc1cccc(S(=O)(=O)CCN2CCCN(C(C)=O)CC2)c1	-10.4
CC1CN(C)c2ccccc2CN1C(=O)c1ccncc1 (centres undefined)	-23.4
CO[C@H]1CO[C@@]2(CCCN(C(=O)N3CCCC3)C2)C1	-108
O=C(c1cscn1)N1CCc2ncc(CN3CCOCC3)n2CC1	-75.6
O=C(c1ccnnc1)N1C[C@@H]2COC[C@]2(COCC2CC2)C1	-73.2
Cn1cc(-c2nnn3c2COC(CNCc2ccccn2)C3)cn1 (centres undefined)	0.298
Nc1ncccc1CN1CCCn2nc(CCC(=O)NC3CC3)cc2C1	1.45

SMILES	cytotoxicity at 10 µM [%]
O=C1CCOCCN1Cc1ccc(Cl)c(Cl)c1	3.3
Cc1ccc(-n2ccnc2-c2cn(C3CCNCC3)nn2)c(Cl)c1	3.07
CC(Nc1nc(-c2ccncc2)nc2c1CCNC2)c1ccccc1 (centres undefined)	-9.94
CCN1CC(C(=O)NCc2nc(C3CCCCC3)no2)CC1=O (centres undefined)	-3.68
CC(=O)c1ccc(-c2cnn(CC(=O)Nc3ccnn3C)c2)nc1	1.99
Cc1cccc(N2CCN(CCC(=O)NCc3cnc(C)cn3)CC2)c1	-1.48
CC(C)CN1C(=O)CC[C@H]2CN(C(=O)Cn3ccccc3=O)CC[C@H]21	-7.37
C=C(C)COc1cccc(C(=O)N2CCC3(CC2)CN(C)CCN3C)c1	-52.4
COc1ccccc1-n1cc(C(=O)NCCCn2nc(C)nc2C)cn1	5.02
Cc1cnn(C(C)C2CC2)c1NC(=O)c1ccc(Cn2cnnn2)cc1 (centres undefined)	-2.06
CC(C)[C@H]1CN(Cc2ccccc2C#N)C[C@@H]1NC(=O)C1CCOCC1	1.47
COc1ccc(NC2CCCN(Cc3cnc(N(C)C)s3)C2)cc1 (centres undefined)	0.88
Cc1nc2c(c(NC3CCN(Cc4cccnc4)CC3)n1)CCNCC2	-1.14
Cc1nnc2n1CCN(Cc1ncc(-c3ccc(F)cc3)o1)C2	-10.7
Cc1nc(C2CCCN2CC(=O)N2CCc3ccccc32)no1 (centres undefined)	-19.6
CCc1nc(C2CCCN2CCC(=O)N2CCc3ccccc32)no1 (centres undefined)	-23.7
COc1ccc(C2=CCN(C(=O)CN(C)Cc3ccco3)CC2)cc1	-6.16
O=C(Cc1ccccc1)NCCNC(=O)c1scnc1Cl	-1.55
Cn1ccc(C(=O)NCc2ccc(N3CCCCC3)nc2)cc1=O	-10.8
CCc1csc(C2CCCN(C(=O)COc3cc(C)on3)C2)n1 (centres undefined)	-9.71
Cc1cccc(NC(=O)N2CCN(Cc3noc(C4CC4)n3)CC2)c1	-10.1
Fc1cccc(Oc2ccc(CNCC3CNc4ccnn4C3)cn2)c1 (centres undefined)	-7.16

SMILES	cytotoxicity at 10 µM [%]
COC(=O)c1cccc(NC(=O)CCn2nc(-c3cccs3)oc2=O)c1	-8.13
Cc1ccc(N2CCCN(C(=O)C3(C#N)CCCCC3)CC2)nn1	-7.7
c1ccc(Cn2cccn2)c(CNCC2CNc3ccnn3C2)c1 (centres undefined)	-10.7
COc1ncccc1C(=O)N1CCCC(c2cc(C)[nH]n2)C1 (centres undefined)	-7.49
CC(C)c1nc2c(n1C)CCN(CC(=O)Nc1nccs1)C2	1.88
OCCN(Cc1ccncc1)CC1(c2ccc(Cl)cc2)CC1	9.39
CC(C)CN1C(=O)CCC12CCC(NC(=O)NCc1cccnc1)CC2 (centres undefined)	-118
Cn1cc(C(=O)NC[C@H]2OC[C@@H]3CCN(C4CCOCC4)C[C@@H]32)cn1	8.01
CC(=O)N1CCc2ncn(C)c2C1C(=O)N1CCCC1 (centres undefined)	1.9
Cc1nc(C)c2c(n1)CCN(Cc1nccn1C)CC2	-122
Cn1nccc1-c1nnn2c1COCC(CNCC1CC1)C2 (centres undefined)	-98.8
O=C(C1CCC1)N1CCC2(CCN(Cc3cccc(F)c3)CC2)CC1	-4.29
Cc1ccc(CN2Cc3nccn3CC(Cn3cccn3)C2)s1 (centres undefined)	-101
COCCNC(=O)[C@@]12CCO[C@@H]1CCN(Cc1ccncc1)C2	-77.3
Cc1ccc(CN2C[C@@H]3[C@@H](C2)OCC(=O)N3Cc2ccncc2)s1	-67.7
CC(C)CN1CC[C@@H]2[C@H](CC1)N(S(C)(=O)=O)CCS2(=O)=O	2.05
Cc1n[nH]c(C)c1CNCC(O)c1cccc(Cl)c1 (centres undefined)	4.91
O=C(c1ccsc1)N1CCc2onc(COc3ccccn3)c2C1	6.43
CCN1C(=O)CCC12CCCN(Cc1nccs1)C2 (centres undefined)	-73.5
c1cnc(N2CCC3(COCCN(CC4CC4)C3)C2)nc1 (centres undefined)	0.668
CCOCCC(=O)N1C[C@@H]2CC[C@H]1CN(Cc1ccncc1)C2	-11.1
